We go through two compounds from publication PMC9043769 (RSC Advances, 2021).

The test system of assay [1] is MRC-5 normal fetal lung fibroblasts. The assay can be described thus: MTT cytotoxicity assay, 72 h. In kind it is cell-based, human. The conditions noted are these: read-out: IC50, after 72 h incubation, MRC-5.
The subject of assay [2] is PC-3 prostate cancer cells. The assay can be described thus: MTT cytotoxicity assay, 72 h. In kind it is cell-based, human. A digest of the protocol: (§1)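 Cell lines (ATCC) grown in DMEM with […], 10% FCS and antibiotic–antimycotic at 37 °C, 5% CO2. […] IC50 was calculated from means of at least two or three independent experiments in triplicate or quadruplicate.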

For assay [3], the system named is HT-29 colon adenocarcinoma cells. The assay can be described thus: MTT cytotoxicity assay, 72 h. It is filed as cell-based, human. The conditions noted are these: read-out: IC50, after 72 h incubation, HT-29. An outline of the steps:
as §1

Assay [4] deals with HeLa cervical carcinoma cells. The experiment in a line: MTT cytotoxicity assay, 72 h. In kind it is cell-based, human. An outline of the steps: as §1
The subject of assay [5] is MCF-7 (ER+ breast adenocarcinoma) cells. The assay can be described thus: MTT cytotoxicity assay, 72 h. It is filed as cell-based, human. The settings on record: for IC50: read-out: IC50, after 72 h incubation, MCF-7. An outline of the steps: as §1
Assay [6] concerns A549 lung adenocarcinoma cells. The experiment in a line: MTT cytotoxicity assay, 72 h. The conditions noted are these: read-out: IC50, after 72 h incubation, A549. It is filed as cell-based, human. A digest of the protocol: as §1
The subject of assay [7] is MDA-MB-231 (ER− breast adenocarcinoma) cells. The experiment in a line: MTT cytotoxicity assay, 72 h. It is filed as cell-based, human. The settings on record: read-out: IC50, after 72 h incubation, MDA-MB-231. A digest of the protocol:
as §1

Assay [8] concerns CEM T-lymphoblastic leukemia cells. The assay can be described thus: alamarBlue. In kind it is cell-based, human. The settings on record: read-out: IC50, after 72 h incubation, CEM. A digest of the protocol: (§2)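 CEM cells grown in RPMI 1640 with 20% FBS; G-361 and BJ cells in DMEM with 10% FBS. All media had 2 mM L-glutamine and 1% penicillin-streptomycin, 37 °C, 5% CO2. Six concentrations of compound, 0.2–50 μM (3× dilution), were applied for 72 h, with a resazurin (alamarBlue) read-out. IC50 came from means of at least two or three independent experiments in triplicate or quadruplicate.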

The subject of assay [9] is G-361 malignant melanoma cells. The experiment in a line: alamarBlue. The settings on record: read-out: IC50, after 72 h incubation, G-361. It is filed as cell-based, human. A digest of the protocol: as §2
Assay [10] relates to BJ human foreskin fibroblasts. The experiment in a line: alamarBlue. In kind it is cell-based. The conditions noted are these: read-out: IC50, after 72 h incubation, BJ, normal fibroblasts. An outline of the steps:
as §2

Read-outs that look alike come from different tables or passages of the source.

For the compound `C[C@]12CCC(=O)C(O)=C1CC[C@@H]1[C@@H]2CC[C@]2(C)C(=O)CC[C@@H]12` [For, formestane], the IC50 in [1] (Homo sapiens, MRC5, 72 h) is > 100 µM; in assay [2] (Homo sapiens, read-out: IC50, after 72 h incubation, PC-3), 26.4 µM; in [3] (Homo sapiens, HT-29, 72 h) it was > 100 µM; in [4] (Homo sapiens, HeLa, read-out: IC50, after 72 h incubation, HeLa), 3.4 µM; in assay [5] (Homo sapiens, MCF7, 72 h), > 100 µM; in [6] (Homo sapiens, A549, 72 h), 38.6 µM. In addition, the IC50 in [7] (Homo sapiens, MDA-MB-231, 72 h) worked out at 19.6 µM. The “Toxicity toward MCF-7 tumor cells (in words)” value in [5] (MTT, 72 h) was “no toxicity”.
`N.N.[Cl][Pt][Cl]` [Cis-Pt, cisplatin]: the IC50 in assay [1] (MTT, 72 h, normal cells) amounted to 0.2 µM; in [2] (read-out: IC50, after 72 h incubation, PC-3, MTT), 4.5 µM; in [8] it was 0.8 µM; in [3] (MTT, 72 h), 4.1 µM; in assay [4] (read-out: IC50, after 72 h incubation, HeLa, MTT), 2.1 µM; in assay [5] (MTT, 72 h), 1.6 µM. Also, the IC50 in assay [6] (MTT, 72 h) is 3.2 µM; in assay [9], 4.5 µM; in [10], 9.6 µM; in [7] (MTT, 72 h), 2.6 µM.
